Assay results reported in ChEMBL document CHEMBL4513216, “Probing the Open Global Health Chemical Diversity Library for Multistage-Active Starting Points for Next-Generation Antimalarials” (ACS Infect Dis, 2020).

Experiment: Toxicity liver stage against HepG2, at 10uM
Format: cell-based
Design: test concentration 10 uM, cell line HepG2-A16-CD81EGFP
Conditions: human, HepG2-A16-CD81EGFP cells; read-out: INHIBITION
Method in brief: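 Uninfected HepG2-A16-CD81EGFP cells, 3 × 10^3 per well, 1536-well, plated on prespotted compound at 10 μM final, parasite-free screening media added to match infected plates; puromycin 10 μM positive, DMSO 0.5% negative; run in parallel with 48 h PbLuc assay at 37 °C, 5% CO2; viability by CellTiter-Glo luminescence, normalized to controls.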

## COC(=O)c1cnc2c(c(C)nn2C)c1OC
  cytotoxicity at 10 µM: 0.822%

## Cc1cc(=O)[nH]c(-n2nc(-c3ccccc3)cc2N)n1
  cytotoxicity at 10 µM: 5.71%

## NC(=O)c1cccc2nc([C@H]3CCN(Cc4ccccn4)C3)[nH]c12
  cytotoxicity at 10 µM: 4.32%

## c1ccc2c(Cc3nnc([C@H]4CCNC4)o3)c[nH]c2c1
  cytotoxicity at 10 µM: -0.762%

## Cc1ncc(CNC(C)(C)CO)c2cc(C(=O)c3ccc(Br)cc3)oc12
  cytotoxicity at 10 µM: 12.7%

## Cc1nccn1CC1CCN(C(=O)c2ccccc2)CC1
  cytotoxicity at 10 µM: -4.17%

## O=C(Nc1cnccn1)[C@H]1COC[C@H]2CN(c3ncc(F)cn3)C[C@H]21
  cytotoxicity at 10 µM: -0.695%

## COCC(=O)N1CCC2(CC1)COc1ccccc1S(=O)(=O)N(C)C2
  cytotoxicity at 10 µM: 9.7%

## CC(C)Nc1nc(N2CCCC2)nc2c1CN(c1ncc(F)cn1)CC2
  cytotoxicity at 10 µM: 13.5%

## O=C(c1ccnnc1)N1CC[C@H](OCC2CC2)[C@@H]1Cc1ccncc1
  cytotoxicity at 10 µM: -1.43%

## CC(C)CNC(=O)CC1(Cn2cnnn2)CCCCC1
  cytotoxicity at 10 µM: 11.1%

## CC(C)NC(=O)[C@@H](NC(=O)N1CCN(c2ccc(Cl)cc2)CC1)C(C)C
  cytotoxicity at 10 µM: 34.9%

## Cc1c(C)n(-c2ccccn2)c2nc3c(c(N)c12)CCCC3
  cytotoxicity at 10 µM: 7.18%

## CCCc1nc(N2CCCC(C)C2)c2c(n1)c(C)nn2CC (stereo not given)
  cytotoxicity at 10 µM: 15.6%

## Cc1cccc2c1cnn2CCCNC(=O)C1CC1
  cytotoxicity at 10 µM: 5.01%

## CSc1ccc(-c2noc(CN(CC(C)C)CC(C)C)n2)cc1
  cytotoxicity at 10 µM: -3.7%

## Cc1ccc([C@]2(O)CC[C@H]3CN(Cc4ccncc4)C[C@H]32)nc1
  cytotoxicity at 10 µM: -31.5%

## N#CC(NC(=O)CCCOc1cccnc1)c1ccc(F)cc1F (stereo not given)
  cytotoxicity at 10 µM: 8.23%

## CCc1ccc(C(=O)Nc2ccc3c(c2)N(C)CCN(C)C3)o1
  cytotoxicity at 10 µM: -7.69%

## N#Cc1ccccc1OCCN1CCN(C(=O)C2CCCC2)CC1
  cytotoxicity at 10 µM: -52.1%

## Cc1ccc(-c2nc(CC(=O)NCC(C)N3CCOCC3)cs2)o1 (stereo not given)
  cytotoxicity at 10 µM: -47.5%

## O=C(NCCn1ccnc1)C1COCC(=O)N1Cc1ccccc1 (stereo not given)
  cytotoxicity at 10 µM: 8.19%

## CCC(CC)(CNC(=O)OC(C)(C)C)NC(=O)c1cnccn1
  cytotoxicity at 10 µM: -8.56%

## N#Cc1cc(F)ccc1NCC1CCN(S(=O)(=O)C(F)F)CC1
  cytotoxicity at 10 µM: 18.4%

## CC(CNC1CCN(c2ccccn2)CC1)Oc1ccc(F)cc1 (stereo not given)
  cytotoxicity at 10 µM: 7.43%

## CS(=O)(=O)c1ccccc1N[C@@H]1c2ccccc2C[C@@H]1O
  cytotoxicity at 10 µM: -40.5%

## COc1cc(C)sc1C(=O)NCCC(=O)N(C)Cc1ccccc1
  cytotoxicity at 10 µM: -8.78%

## N#Cc1c(F)cccc1Nc1cnn(CC(N)=O)c1
  cytotoxicity at 10 µM: 6.25%

## CCc1ccc(C2CCCN2C(=O)Cc2ccc(NC(C)=O)cc2)o1 (stereo not given)
  cytotoxicity at 10 µM: -0.557%

## CC(C)C(C)N(C)Cc1nnc(-c2ccco2)o1 (stereo not given)
  cytotoxicity at 10 µM: 2.65%

## Cc1cc(C)c(CCNC(=O)CN2CCCN(C(N)=O)CC2)c(C)c1
  cytotoxicity at 10 µM: -0.819%

## COc1ccc(CNC(=O)N2CCOCC2C2CC2)cc1C (stereo not given)
  cytotoxicity at 10 µM: 10.4%

## Cc1cccn2c(=O)cc(CN3CCCC3Cn3cccn3)nc12 (stereo not given)
  cytotoxicity at 10 µM: -4.55%

## COCc1nc2cc(NCc3sc(C)nc3C)ccc2o1
  cytotoxicity at 10 µM: 29.1%

## CNS(=O)(=O)c1cccc(C(C)NCc2ccc(F)cc2F)c1 (stereo not given)
  cytotoxicity at 10 µM: 12.8%

## O=C(CCn1cccn1)NCC(c1cccs1)N1CCCC1 (stereo not given)
  cytotoxicity at 10 µM: 7.02%

## Cc1ccc(C(=O)CN2C(=O)c3ccccc3CS2(=O)=O)c(C)c1
  cytotoxicity at 10 µM: 17.6%

## COc1ncccc1C(=O)NC1(c2cccc(F)c2)CCOCC1
  cytotoxicity at 10 µM: 10.9%

## CN(Cc1ccc(Cl)s1)C(=O)Cn1nc(-c2ccc(F)cc2)oc1=O
  cytotoxicity at 10 µM: -20.4%

## COc1ccc(NC(=O)CSC(F)(F)F)cn1
  cytotoxicity at 10 µM: -96.6%

## CC(Nc1cnn(C)c(=O)c1Cl)c1ccc(F)cc1 (stereo not given)
  cytotoxicity at 10 µM: 20.7%

## O=C(CCN1C(=O)CCC1=O)Nc1ccc(Cl)cc1
  cytotoxicity at 10 µM: -2.79%

## CNC(=O)CN1CCC(OCc2ccc(Cl)c(Cl)c2)CC1
  cytotoxicity at 10 µM: -14.4%

## CCCc1noc(CN2CCOCC2C)n1 (stereo not given)
  cytotoxicity at 10 µM: 6.3%

## Cc1oc(-c2ccsc2)nc1CN1CCCC(c2ccnn2C)C1 (stereo not given)
  cytotoxicity at 10 µM: 10.7%

## CCS(=O)(=O)NC(CCSC)C(=O)Nc1cc(F)ccc1C (stereo not given)
  cytotoxicity at 10 µM: 6.29%

## O=C(CN(CC(O)c1ccc(F)cc1)C1CC1)NCc1cccs1 (stereo not given)
  cytotoxicity at 10 µM: 0.0428%

## Cc1csc(CCCNc2ccc(S(N)(=O)=O)cc2C#N)n1
  cytotoxicity at 10 µM: -49%

## CCn1cc(C2CCN(Cc3ccnc(N(C)C)c3)CC2)cn1
  cytotoxicity at 10 µM: 11%

## CN(CCNS(C)(=O)=O)C(=O)c1ccc(Cl)c(Cl)c1
  cytotoxicity at 10 µM: -52.4%

## CCC(CCO)NS(=O)(=O)c1ccc(Br)cn1 (stereo not given)
  cytotoxicity at 10 µM: 6.62%

## CC(CCN(C)C)NC(=O)c1cccc(C(F)(F)F)c1F (stereo not given)
  cytotoxicity at 10 µM: -52.6%

## CNC(=O)CN1CCOCC2(C1)CN(Cc1csnn1)CCO2 (stereo not given)
  cytotoxicity at 10 µM: -89.3%

## Cc1cccc(CO[C@@H]2CC[C@H]3[C@H]2OCCN3Cc2ccoc2)n1
  cytotoxicity at 10 µM: -109%

## CCC1CN(C(=O)c2ccc(O)cn2)CCC(=O)N1Cc1ccccc1 (stereo not given)
  cytotoxicity at 10 µM: 8.5%

## CC(C)c1cc(N2CC[C@H](F)C2)n2nccc2n1
  cytotoxicity at 10 µM: -2.56%

## Cc1ncsc1C(=O)N1CC[C@@]2(O)CCN(C(=O)N3CCCC3)C[C@H]2C1
  cytotoxicity at 10 µM: -14.2%

## CCNC(=O)[C@@H]1C[C@H](N)CN1Cc1ccc(Sc2ccc(C)cc2)o1
  cytotoxicity at 10 µM: -48.3%

## CN(CCCc1cnn(C)c1)Cc1cc2n(n1)CCCN(C)C2
  cytotoxicity at 10 µM: -0.857%

## Cc1cc2ccccc2n1CCC(=O)N1CCCC2(CC1)CNC(=O)O2 (stereo not given)
  cytotoxicity at 10 µM: 3.5%

## Cc1nnsc1CN1CC[C@@](O)(C2CCC2)[C@H](C)C1
  cytotoxicity at 10 µM: 11.8%

## Cc1ccc(C(=O)NCCC2CN(C3CCCC3)CCO2)c(C)c1 (stereo not given)
  cytotoxicity at 10 µM: -3.76%

## CCn1cc(CN2CCC(C3CCN(C)CC3)CC2)cc1C#N
  cytotoxicity at 10 µM: -0.0399%

## NC(=O)c1ccc(CN2C(=O)C3(CCNCC3)Nc3ccccc32)cc1
  cytotoxicity at 10 µM: -6.38%

## N#Cc1ccnc(N2CCC(NCCN3CCOCC3)CC2)c1
  cytotoxicity at 10 µM: -43.4%

## O=C(NCCN1CCCC1)Nc1cc(C(=O)N2CCOCC2)ccc1Cl
  cytotoxicity at 10 µM: -44.2%

## CCCn1cc(NC(=O)c2cccc(CN3CC[C@H](O)C3)c2)nn1
  cytotoxicity at 10 µM: -12.2%

## Cc1c(CN2CCc3[nH]cnc3C2C2CC2)[nH]c2ccc(F)cc12 (stereo not given)
  cytotoxicity at 10 µM: 10.8%

## O=C1CN(Cc2cn(C3CCN(C4CSCCSC4)CC3)nn2)CCN1
  cytotoxicity at 10 µM: -48.8%

## Cc1ccc(-c2nn(-c3cccc(F)c3)cc2CN(C)CCO)o1
  cytotoxicity at 10 µM: 11.6%

## Cc1nc(N2CCCOC(Cn3cccn3)C2)c2sccc2n1 (stereo not given)
  cytotoxicity at 10 µM: 35.5%

## COc1cc(C)ccc1OCc1nc(C(=O)N2CCCO2)co1
  cytotoxicity at 10 µM: -45.9%

## Cc1nccn1CC1CCCN(Cc2ccc(-c3cccnc3)cc2)C1 (stereo not given)
  cytotoxicity at 10 µM: 2.97%

## Cc1ccccc1S(=O)(=O)N1CCc2c(ncnc2N(C)C)C1
  cytotoxicity at 10 µM: -16.6%

## Cc1ccc(-c2cn[nH]c2C2CCCN(c3ccnc(C)n3)C2)cc1 (stereo not given)
  cytotoxicity at 10 µM: -1.78%

## c1ccc(Oc2cccc(OC34CCCN(CC3)C4)c2)cc1 (stereo not given)
  cytotoxicity at 10 µM: 0.681%

## Cc1cnc(NCC(C)(C)N2CCOCC2)nc1
  cytotoxicity at 10 µM: 5.68%

## CS(=O)(=O)c1ccc(NC(=O)N2C[C@H](O)[C@@H](N3CCOCC3)C2)cc1
  cytotoxicity at 10 µM: -46%

## N#Cc1cc2c(nc1SCc1cc(O)nc(O)n1)CCCCC2
  cytotoxicity at 10 µM: 4.97%

## CC(C)c1cc(C(=O)N(C)Cc2cccc3ncccc23)n(C)n1
  cytotoxicity at 10 µM: 12.3%

## N#Cc1cc(F)ccc1CN1CCCC1Cn1cccn1 (stereo not given)
  cytotoxicity at 10 µM: 2.01%

## COC(=O)c1ccc(N2CCN(C(=O)c3cnc(C)cn3)C(C)C2)cc1 (stereo not given)
  cytotoxicity at 10 µM: 3.09%

## Cc1cnn(CCNCC(O)COc2ccc(Cl)cc2Cl)c1 (stereo not given)
  cytotoxicity at 10 µM: -1.76%

## CC(C)c1n[nH]c(C(=O)Nc2ccccn2)c1Br
  cytotoxicity at 10 µM: -31.7%

## Cc1cccc(NC2CCN(C(=O)Nc3ccc(F)c(F)c3)CC2)n1
  cytotoxicity at 10 µM: 9.59%

## N#Cc1cccc(CN2CCN(Cc3cscn3)CC2)c1
  cytotoxicity at 10 µM: 1.16%

## Clc1ccc2cccnc2c1CN1CCCC1Cn1cncn1 (stereo not given)
  cytotoxicity at 10 µM: 3.91%

## Cc1csc(NC(=O)CN2CCC(c3ccnn3CCO)CC2)n1
  cytotoxicity at 10 µM: 5.03%

## Cc1cccc(C2(CNC(=O)CCNS(C)(=O)=O)CCCC2)c1
  cytotoxicity at 10 µM: -5.92%

## Cc1nc(Nc2ncc(C)s2)cc(C2CCCN2)n1 (stereo not given)
  cytotoxicity at 10 µM: 82%

## Cc1nc(CN2C[C@@H]3CCCO[C@@H]3[C@H](N(C)C(C)C)C2)cs1
  cytotoxicity at 10 µM: 6.86%

## COc1cccc(CN2CCC3(CC2)CCN(c2ncc(C)cn2)C3)c1
  cytotoxicity at 10 µM: -3.55%

## Cc1nc(CN2CCC3(CCN(C(=O)c4ccoc4C)CC3)C2)cs1
  cytotoxicity at 10 µM: -5.19%

## COc1cccc(-c2noc(C3CCN(Cc4ccc(C)cc4)C3)n2)c1 (stereo not given)
  cytotoxicity at 10 µM: -5.89%

## CCCN1CCCn2c(nc(CNC(=O)c3nccn3C)cc2=O)C1
  cytotoxicity at 10 µM: 9.73%

## CS(=O)(=O)N1CCC2(CC1)CC(NCc1ccco1)c1ccccc12 (stereo not given)
  cytotoxicity at 10 µM: -110%

## c1cnc(N2CCOCC3(CCCN(Cc4cccs4)C3)C2)nc1 (stereo not given)
  cytotoxicity at 10 µM: -68.3%

## CN1C[C@H]2N(c3ncccn3)CCC[C@@]2(C(=O)NCC2CC2)C1
  cytotoxicity at 10 µM: -103%

## CC(C)OCc1ncn2c1CN(CC1CC1)CCC2
  cytotoxicity at 10 µM: -68.9%

## CCOCC1CN(Cc2cnn(C)c2)Cc2nn(CC3CC3)cc21 (stereo not given)
  cytotoxicity at 10 µM: -75.9%

## Cc1noc(C)c1CN1CCOCC12CCN(c1nccs1)CC2
  cytotoxicity at 10 µM: -104%

## Cc1noc(C)c1CN1CCC2(CC1)NC(=O)CC2c1ccccc1 (stereo not given)
  cytotoxicity at 10 µM: -109%

## O=C1COC2(CCN(Cc3cccs3)CC2)CN1c1cncnc1
  cytotoxicity at 10 µM: -124%

## CS(=O)(=O)NC[C@]12COC[C@H]1CN(CC1CCC1)C2
  cytotoxicity at 10 µM: -110%

## Cc1ccsc1CN1CCn2c(COc3cccnc3)cnc2C1C (stereo not given)
  cytotoxicity at 10 µM: -99.4%

## Cn1cc(CN2CCCC23CCN(C(=O)c2cccn2C)CC3)cn1
  cytotoxicity at 10 µM: 2.88%

## Cc1ccc2c(c1)CN(C(=O)c1cnc(C)cn1)C(CN(C)C)CO2 (stereo not given)
  cytotoxicity at 10 µM: -22.3%

## Fc1ccc(CN2CCO[C@H]3[C@H](OCC4CCCC4)CC[C@@H]32)cc1
  cytotoxicity at 10 µM: 37.9%

## CC1(C)[C@@H]2CC=C(CN3CCCn4nc(C(=O)O)cc4C3)[C@H]1C2
  cytotoxicity at 10 µM: -40.8%

## O=c1c(=CS(=O)(=O)Nc2ccc(Br)cc2)[nH]c(=O)n2cccc12
  cytotoxicity at 10 µM: -9.95%
